System: MS2 coat protein
Test: apparent Kd, MS2 coat protein; higher = weaker binding; RNA-MaP array
Method in brief: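 Apparent Kd is the median of per-cluster binding-curve fits for designed RNAs transcribed from sequenced DNA templates on an Illumina sequencing chip. The RNAs were incubated at room temperature with fluorescently labeled MS2 coat protein at 1.5 nM to 3 μM, with or without input ligand, and designs measured on fewer than 10 clusters were excluded.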

[1] = designed as: ON switch for flavin mononucleotide, no ligand
[2] = ligand present: flavin mononucleotide, designed as: ON switch for flavin mononucleotide
[3] = designed as: OFF switch for flavin mononucleotide, no ligand
[4] = ligand present: flavin mononucleotide, designed as: OFF switch for flavin mononucleotide
[5] = designed as: ON switch for theophylline, no ligand
[6] = ligand present: theophylline, designed as: ON switch for theophylline

| Sequence | apparent Kd [1] | apparent Kd [2] | apparent Kd [3] | apparent Kd [4] | other results |
| --- | --- | --- | --- | --- | --- |
| AAAUAUAAUCAGAAGGGUUGCUAAACAUGAGGAUCACCCAUGUGAUAACGAUACGAGUAAAUCGAACAGGAUAUGAUGCAGGUU | 16.5 nM | 12 nM | – | – | – |
| AACAUUAGAGGAUAUAUCAUCUUUCACAUGAGGAUCACCCAUGUUCCUCAGUGUUAGUGUAUAGAAGGCUAAGACA | – | – | 279 nM | 26.9 nM | – |
| AAGGAGUUAGGAUAUCCGUGCGUUGACAUGAGGAUCACCCAUGUGUUGAUAAACCUACUAGGAGAAGGAACGAUAC | – | – | 20.7 nM | 15.2 nM | – |
| AAGGGUCAACAGAAGGUUGUCGAACAUUGCGCCAAAGGAUAUGUCUACCGUUUAAGCGUUCGUCACAUGAGGAUCACCCAUGUU | 26.8 nM | 18.3 nM | – | – | – |
| AAGUAGGAAGGAUAUACAUGAGGAUCACCCAUGUAAGGCAUUUGGCUAUAAUCGUUAAGUAGAAGGUCCUGCCG | – | – | 8.6 nM | 8.2 nM | – |
| AAGUUGAGCACAAAGGAUAUUUGUAAACAAACAUGAGGAUCACCCAUGUGAACAAUAGUACAUACAAAGAAGGUUGAGAUACAUGU | 54.2 nM | 25.9 nM | – | – | – |
| AAUUGAAUGGUAAGGAUAUAGGGUCGCGCCGAACGCUAGAAGGUACAUGAGGAUCACCCAUGUUGUGCGUCUUC | – | – | 16.9 nM | 17.7 nM | – |
| AAUUGGUGACUAGGAUAUUAGGGAUGGCCGUACUAAGAAGGAGUCGUGCUAACAUGAGGAUCACCCAUGUAUUGGAAGCCUUAA | – | – | 15.5 nM | 13.4 nM | – |
| ACAAGAGUAAAACAUACAUGAGGAUCACCCAUGUUAUCAACAAAGGAUAUCGUUGUGGUAGGGAACGAGAAGGUUGCAAAAUCA | 15.4 nM | 11.7 nM | – | – | – |
| ACAUGAGGAUCACCCAUGUACAUUUAUACUGGGAGACUAUCGUAGGAUAUAUGAACAAGCAUUCUAUAGAAGGACGAAAAGAUC | – | – | 59.4 nM | 40.4 nM | – |
| ACGAAAUCUUAAACUUACGCACAUGAGGAUCACCCAUGUCACUAGGAUAUUAAAACAAAACAAUGUAAGAAGGAGUGAGAAAAG | 13.6 nM | 11.8 nM | – | – | – |
| ACGCACAUGAGGAUCACCCAUGUGAACCUACGAGGACCGGUACGGCCGCCACUCGCUGUUCCUACCGGCUUAAUUGUCACUGGGU | – | – | – | – | apparent Kd (designed as: ON switch for tryptophan, no ligand): 36.5 nM; apparent Kd (ligand present: tryptophan, designed as: ON switch for tryptophan): 35 nM |
| ACGGGACAUGAGGAUCACCCAUGUUAGGAUAUACGAACUUCGCCGAACGUGACCAAUUGUAGAAGGAACUUGGU | – | – | 17.2 nM | 14 nM | – |
| ACGGUAGUACAUGAGGAUCACCCAUGUGGUUUUCUAAGAGGAUAGGAUAUACGUCCAAGCGGCAGGUAGAAGGAUCGAGUUUGC | – | – | 41.7 nM | 34 nM | – |
| ACUACAUGCGAAUACAUGAGGAUCACCCAUGUCCAUAAGACCUAGGAUAUCCAGUAACCCUGCAAGGAGAAGGAGGAGAGCACU | 25.4 nM | 19.6 nM | – | – | – |
| AGAAAUACAUGAGGAUCACCCAUGUGCAUCCUGACUAGUUGACAGGAUAUCAGUCUUACCUGGGCUGAGAAGGGUCCGCGUAGC | – | – | 19.8 nM | – | – |
| AGAACUUUGGUGGAUACCAGCUUCUGGCCAUCCUUCAAAUACAUGAGGAUCACCCAUGUUAGCCCUUGGCAGCCAACAUAGACUG | – | – | – | – | apparent Kd (designed as: OFF switch for theophylline, no ligand): 22.4 nM; apparent Kd (ligand present: theophylline, designed as: OFF switch for theophylline): 222 nM |
| AGACCCUAGCAGAAGGCCCGCGACAUCCAAGAGGGAGGAUAUGCCACUAGAGCAAGCUUUGCACAUGAGGAUCACCCAUGUCCU | 132 nM | 56.6 nM | – | – | – |
| AGCGCCUUAUCAGGAUAUAUGCGCAUGAAGUAGGUACACAUGAGGAUCACCCAUGUCCGGGGAACAUAGAAGGGAUAGAAGUAG | 86.9 nM | 48.7 nM | – | – | – |
| AGCUCACAUGAGGAUCACCCAUGUCAAUUGUCAUCCUAUUGUAGAAGGCCGACACUGAUAUUAACGGAGGAUAUACGAGACAAU | 15.2 nM | 7.85 nM | – | – | – |
| AGUGGUGCAACUGAUACCAGAUUUAUACGAGACAUGAGGAUCACCCAUGUCGAAAGACAAAUCCCUUGGCAGCAGACACGAUCCC | – | – | – | – | apparent Kd [5]: 9.42 nM; apparent Kd [6]: 8.85 nM |
| AUAAACUAACAUGAGGAUCACCCAUGUAUGGAGAAAAUACCUAGAAGGAGGAUAUUUACAACAUCCAAGGAUAUAGGAGCCUCA | 68.1 nM | 42.4 nM | – | – | – |
| AUAGCAAAAGUGAGGAUAUUCGACAUAGAACGCAUGAAGAAGGCACAUGAGGAUCACCCAUGUUCUCGUUAGUA | – | – | 10.6 nM | 14.1 nM | – |
| AUCACUGAGCGAGGAUAUUAUUUCAAAUCAACGACGAUCCUACACAUGAGGAUCACCCAUGUUAGUAAGAAGGCGCGCCAGAUG | – | – | 62.5 nM | 93.5 nM | – |
| AUGAGUAUUAAAGGAUAUCACUUAAUUGAUUGAUGAGAAGGUUAGAUGGCAUACAUGAGGAUCACCCAUGUGGUUUCAUGCGGU | – | – | 86.3 nM | 59.2 nM | – |
| AUGAUCGAACAGAAGGCACGGUGACAGUUAAAGUGAGGAUAUGUAGACAUGAGGAUCACCCAUGUUACUAUACACGGGUCUAUC | – | – | 15.1 nM | 45.9 nM | – |
| AUGCACUCAGUCAGGAUAUGCAACUUAUAAUACAGGCAGAAGGGACAUGAGGAUCACCCAUGUGGCCGGUAAGA | – | – | 9.13 nM | 39.1 nM | – |

| Sequence | apparent Kd [1] | apparent Kd [2] | apparent Kd [3] | apparent Kd [4] | other results |
| --- | --- | --- | --- | --- | --- |
| AUGCCUCCACUAGGAUAUUACAUCUACAUUUCCACUUUCAAACAGACAUGAGGAUCACCCAUGUGUAAGAAGGAGUGCCUAGAG | – | – | – | 8.45 nM | – |
| AUGGUCUCUUAAGGAUAUAGCUAUACAGAGCGCACGUAGGUUAAAUACAUGAGGAUCACCCAUGUCUAGAAGGUAAGUACCGGA | 11.6 nM | 11.1 nM | – | – | – |
| AUGGUGGCUUCAGGAUAUCGCAAGUUAAUACGUCCCACAUGAGGAUCACCCAUGUAACGGUGGGUCGAGAAGGGAACCAUCCCG | – | – | 90.8 nM | 63.5 nM | – |
| AUGUGAUAGGAGAAGGGCUGUCCAUGGACAUCACAGUACAUCCACAUGAGGAUCACCCAUGUUAAGCAGGAUAUCCUGUCGUGU | – | – | 27.2 nM | 58.9 nM | – |
| AUUUCUUCGGUCAGGAUAUCUAGUGUAACGCGGUCAGAGAAGGGACAUGAGGAUCACCCAUGUGUGACUCUCUG | – | – | 5.77 nM | 5.9 nM | – |
| AUUUGACAUGAGGAUCACCCAUGUGACUUGUCGUGAGGAUAUUAUUGAAAUCUAUGUCAUUAAGAAGGCACAAUUU | 32.7 nM | 16.5 nM | – | – | – |
| AUUUUAAACAAGAAGGGCUUACGCAAGCUGAGAGCAGGAUAUUGACAUGAGGAUCACCCAUGUAUUAGACCAUAAGAUCCCAUU | – | – | 20.5 nM | 20.6 nM | – |
| CAACGACAUGAGGAUCACCCAUGUGAGGAUAUCUACUUGAUCAGGUAACUGCUUCCGAAGAGAAGGCACGGUGA | – | – | 20.4 nM | 19.5 nM | – |
| CAAGAGUUAGAAGGAUAUACAAGAUGCUGAAAGAAACGUGAACAAAACAUGAGGAUCACCCAUGUGAAGAAGGUCAAAUAGAAA | – | – | 10.4 nM | 9.21 nM | – |
| CAAGUAGUGGCAUUAACAUGAGGAUCACCCAUGUUGUGCGUCAGAAGGGCUCUAAUGGAUAACCAGCAGGAUAUGAUUUUCAUC | 6.92 nM | 6.89 nM | – | – | – |
| CAAUGAACAUGAGGAUCACCCAUGUAGUAAUGCGAGAAAACGAAGGAUAUAGCGAUACUACAUAGCAAGAAGGUCGCAAACAUA | 40.4 nM | 30.7 nM | – | – | – |
| CACACCGCAGUGAGGAUAUACCAACUGAACGUUGAGUAGAAGGCACAUGAGGAUCACCCAUGUCACUACUGACA | – | – | 8.62 nM | 35.7 nM | – |
| CACAUGAGGAUCACCCAUGUUCGUUCACUUCAUGUAAUGAUUAGAAGGUCACGCGCCUAUCUGCUGAAGGAUAUAAUCCCGAAA | – | – | 11.1 nM | 10.1 nM | – |
| CACCUCCAAGGAUAUACAUGAGGAUCACCCAUGUGGAUAACCUGGGCGCGCCGAGCAAGUAGAAGGUGGAUUGG | – | – | 10.9 nM | 14.7 nM | – |
| CACUGGUACGAGAAGGCACCUGAAGUUGAGAAGUGAGGAUAUCGAAAUAAACACAUGAGGAUCACCCAUGUGAUCCAAGGACGA | – | – | 121 nM | 91.6 nM | – |
| CAGAGACAUGAGGAUCACCCAUGUUGAGAUACCAGCUUGGUAUCGAGCCCUUGGCAGCUCGCCCAUCGUCUAUAUCAGCCUGAGC | – | – | – | – | apparent Kd [5]: 16.5 nM; apparent Kd [6]: 20.2 nM |
| CAGAGCCAAAACAAGGAUAUACAUAACAUUACAUGAGGAUCACCCAUGUUAUAGCUAACCUUGUAGUAGAAGGUGUUUGGCAACAU | 7.36 nM | 6.39 nM | – | – | – |
| CAUAGCAAAAGUGAUACCAGAGUUCGAGGGAACAUGAGGAUCACCCAUGUGCUUGUACAACUCCCUUGGCAGCACAGAGCAAUUA | – | – | – | – | apparent Kd [5]: 23.1 nM; apparent Kd [6]: 10.3 nM |
| CAUAUGUUAGGAUAUAAGUUUAGAUCAUGCGUGUUUAUGGCUUAGAAGGAACAUGAGGAUCACCCAUGUAACAG | – | – | 21.2 nM | 22.3 nM | – |
| CAUGCGGCUAGUGAGCGUGGUGAGUAAAGGCGAGGACCGGUACGGCCGCCACUCGAGGCAAGACAUGAGGAUCACCCAUGUUGUA | – | – | – | – | apparent Kd (designed as: OFF switch for tryptophan, no ligand): 15.1 nM; apparent Kd (ligand present: tryptophan, designed as: OFF switch for tryptophan): 12.9 nM |
| CAUUUCUUCACAGGAUAUGCCGUACAUGAGGAUCACCCAUGUGGGUGGGCGUAGCACUGUAGUGCGCAGAAGGGUGGAUCCGAC | – | – | 113 nM | 79.2 nM | – |
| CCAGGGCGAAACAUGAGGAUCACCCAUGUCCUAGCAACGAUGAGAAGGGUAAACACAAUGUCUUUACAGGAUAUCAACCAUACG | 11.2 nM | 7.6 nM | – | – | – |
| CCAGGGCUCGAGAAGGCCCGCGCGGUUCAGUACGUAGGUACAUGAGGAUCACCCAUGUCGGAUUGGGAGGAUAUCGAUUCUUGU | 335 nM | 80.1 nM | – | – | – |
| CCAGUGGGUGGAGGAUAUGAUGACAAACUGUGUUCAGAAGGCCACCUCAAGACACGAACAUGAGGAUCACCCAUGUCCCAACCU | 227 nM | 15.8 nM | – | – | – |
| CCCGGUGAUGUCAAACAUGAGGAUCACCCAUGUCUUCACCAUAGAAGGCGCUUUAUUCUAGCUAGCGAGGAUAUAUGGUUUCAG | – | – | 39.6 nM | 44.6 nM | – |
| CCGUCACAUGAGGAUCACCCAUGUGGUGAUACCAGCAGUCGACCCUGCCCUUGGCAGCACAUUAUCAUAAAAGCAAUCAGCAACG | – | – | – | – | apparent Kd [5]: 156 nM; apparent Kd [6]: 149 nM |
| CCUCGUCCGUACAUGAGGAUCACCCAUGUGAGCCCUAAACCCAGAAGGCAAUGAAUACCUAUUCUUGAGGAUAUGGAUCACCGU | – | – | 279 nM | 185 nM | – |
